{
  "source": "the RNAGym collection of RNA variant scans (doi:10.1002/anie.201605470)",
  "parents": {"B1": {"name": "Osa-1-4 twister ribozyme (parent)", "chain": "CCGCCUAACACUGCCAAUGCCGGUCCCAAGCCCGGAUAAAAGUGGAGGGGGCGG"}},
  "data": [
    {"variants_of": "B1", "test": "self-cleavage, relative activity (ratio to wild type); higher = more cleavage; co-transcriptional", "in_short": "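A DNA template encoding a 54-nucleotide twister ribozyme from Oryza sativa was made so that each of the 48 positions downstream of the cleavage site carried 97 % wild-type base and 1 % of each other base. Transcription in vitro ran for 2 h at 37 °C, during which the ribozyme could cleave itself. Reverse transcription used a template-switching oligonucleotide, and the products were PCR-amplified and deep-sequenced. Each read was scored as cleaved or uncleaved by whether upstream sequence was present, and relative activity is the fraction cleaved normalised to wild type.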", "values": [
      {"variant": "A16C C15U", "self-cleavage": 0.62},
      {"variant": "A16C C31U", "self-cleavage": 0.55},
      {"variant": "A16C C31G", "self-cleavage": 0.1},
      {"variant": "A16C C31A", "self-cleavage": 0.04},
      {"variant": "A16C G34A", "self-cleavage": 0.44},
      {"variant": "A16C G34U", "self-cleavage": 0.34},
      {"variant": "A16C G34C", "self-cleavage": 0.23},
      {"variant": "A16G C14U", "self-cleavage": 0.64},
      {"variant": "A16G C14G", "self-cleavage": 0.53},
      {"variant": "A16G C14A", "self-cleavage": 0.15},
      {"variant": "A16C G49U", "self-cleavage": 0.08},
      {"variant": "A16C G49C", "self-cleavage": 0.05},
      {"variant": "A16C G49A", "self-cleavage": 0.09},
      {"variant": "A16G U37C", "self-cleavage": 1.03},
      {"variant": "A16G U37G", "self-cleavage": 1.02},
      {"variant": "A16G U37A", "self-cleavage": 0.87},
      {"variant": "A16G A36U", "self-cleavage": 1.06},
      {"variant": "A16G A36G", "self-cleavage": 1.01},
      {"variant": "A16G A36C", "self-cleavage": 0.86},
      {"variant": "A16C U12A", "self-cleavage": 0.71},
      {"variant": "A16C U12C", "self-cleavage": 0.44},
      {"variant": "A16C U12G", "self-cleavage": 0.09},
      {"variant": "A16C G47U", "self-cleavage": 0.13},
      {"variant": "A16C G47A", "self-cleavage": 0.14},
      {"variant": "A16C G47C", "self-cleavage": 0.05},
      {"variant": "A16G G54U", "self-cleavage": 0.93},
      {"variant": "A16G G54A", "self-cleavage": 0.98},
      {"variant": "A16G G54C", "self-cleavage": 0.99},
      {"variant": "A16C G30U", "self-cleavage": 0.04},
      {"variant": "A16C G30A", "self-cleavage": 0.04},
      {"variant": "A16C G30C", "self-cleavage": 0.05},
      {"variant": "A16G A39G", "self-cleavage": 0.9},
      {"variant": "A16G A39C", "self-cleavage": 1.01},
      {"variant": "A16G A39U", "self-cleavage": 0.97},
      {"variant": "A16C A28C", "self-cleavage": 0.83},
      {"variant": "A16C A28G", "self-cleavage": 0.16},
      {"variant": "A16C A28U", "self-cleavage": 0.76},
      {"variant": "A16G G19C", "self-cleavage": 0.4},
      {"variant": "A16G G19A", "self-cleavage": 0.98},
      {"variant": "A16G G19U", "self-cleavage": 0.57},
      {"variant": "A16C G53A", "self-cleavage": 0.65},
      {"variant": "A16C G53U", "self-cleavage": 0.25},
      {"variant": "A16C G53C", "self-cleavage": 0.09},
      {"variant": "A16G A8C", "self-cleavage": 0.09},
      {"variant": "A16G A8G", "self-cleavage": 0.76},
      {"variant": "A16G A8U", "self-cleavage": 0.5},
      {"variant": "A16C C33G", "self-cleavage": 0.06},
      {"variant": "A16C C33A", "self-cleavage": 0.08},
      {"variant": "A16C C33U", "self-cleavage": 0.55},
      {"variant": "A16U A29U", "self-cleavage": 0.11},
      {"variant": "A16U A29G", "self-cleavage": 0.18},
      {"variant": "A16U A29C", "self-cleavage": 0.04},
      {"variant": "A16G G48A", "self-cleavage": 0.18},
      {"variant": "A16G G48U", "self-cleavage": 0.1},
      {"variant": "A16G G48C", "self-cleavage": 0.15},
      {"variant": "A16C C11G", "self-cleavage": 0.17},
      {"variant": "A16C C11U", "self-cleavage": 0.86},
      {"variant": "A16C C11A", "self-cleavage": 0.58},
      {"variant": "A16U A7G", "self-cleavage": 0.27},
      {"variant": "A16U A7C", "self-cleavage": 0.04},
      {"variant": "A16U A7U", "self-cleavage": 0.06},
      {"variant": "A16G U18A", "self-cleavage": 0.92},
      {"variant": "A16G U18G", "self-cleavage": 0.83},
      {"variant": "A16G U18C", "self-cleavage": 0.97},
      {"variant": "A16C C21U", "self-cleavage": 0.93},
      {"variant": "A16C C21A", "self-cleavage": 0.45},
      {"variant": "A16C C21G", "self-cleavage": 0.08},
      {"variant": "A16G G42A", "self-cleavage": 0.86},
      {"variant": "A16G G42U", "self-cleavage": 0.57},
      {"variant": "A16G G42C", "self-cleavage": 0.62},
      {"variant": "A16C A8U", "self-cleavage": 0.19},
      {"variant": "A16C A8G", "self-cleavage": 0.36},
      {"variant": "A16C A8C", "self-cleavage": 0.13},
      {"variant": "A16C U37G", "self-cleavage": 0.96},
      {"variant": "A16C U37C", "self-cleavage": 1.02},
      {"variant": "A16C U37A", "self-cleavage": 0.84},
      {"variant": "A16U C11A", "self-cleavage": 0.64},
      {"variant": "A16U C11G", "self-cleavage": 0.55},
      {"variant": "A16U C11U", "self-cleavage": 0.8},
      {"variant": "A16G C32G", "self-cleavage": 0.19},
      {"variant": "A16G C32A", "self-cleavage": 0.08},
      {"variant": "A16G C32U", "self-cleavage": 0.09},
      {"variant": "A16G U12C", "self-cleavage": 0.53},
      {"variant": "A16G U12A", "self-cleavage": 0.97},
      {"variant": "A16G U12G", "self-cleavage": 0.55},
      {"variant": "A16G C25G", "self-cleavage": 0.16},
      {"variant": "A16G C25A", "self-cleavage": 0.24},
      {"variant": "A16G C25U", "self-cleavage": 0.94},
      {"variant": "A16G G30A", "self-cleavage": 0.04},
      {"variant": "A16G G30U", "self-cleavage": 0.04},
      {"variant": "A16G G30C", "self-cleavage": 0.05},
      {"variant": "A16G A17U", "self-cleavage": 0.94},
      {"variant": "A16G A17C", "self-cleavage": 0.91},
      {"variant": "A16G A17G", "self-cleavage": 0.92},
      {"variant": "A16G A46U", "self-cleavage": 0.11},
      {"variant": "A16G A46C", "self-cleavage": 0.15},
      {"variant": "A16G A46G", "self-cleavage": 0.1},
      {"variant": "A16C A41G", "self-cleavage": 0.63},
      {"variant": "A16C A41C", "self-cleavage": 0.74},
      {"variant": "A16C A41U", "self-cleavage": 0.97},
      {"variant": "A16G G23C", "self-cleavage": 0.09},
      {"variant": "A16G G23U", "self-cleavage": 0.14},
      {"variant": "A16G G23A", "self-cleavage": 0.68},
      {"variant": "A16G A28U", "self-cleavage": 0.92},
      {"variant": "A16G A28C", "self-cleavage": 1},
      {"variant": "A16G A28G", "self-cleavage": 0.6},
      {"variant": "A16G G13A", "self-cleavage": 0.2},
      {"variant": "A16G G13U", "self-cleavage": 0.04},
      {"variant": "A16G G13C", "self-cleavage": 0.02},
      {"variant": "A16C G42U", "self-cleavage": 0.52},
      {"variant": "A16C G42A", "self-cleavage": 0.6},
      {"variant": "A16C G42C", "self-cleavage": 0.11},
      {"variant": "A16G U24C", "self-cleavage": 0.58},
      {"variant": "A16G U24G", "self-cleavage": 0.04},
      {"variant": "A16G U24A", "self-cleavage": 0.48},
      {"variant": "A16G C33G", "self-cleavage": 0.08},
      {"variant": "A16G C33A", "self-cleavage": 0.26},
      {"variant": "A16G C33U", "self-cleavage": 0.87},
      {"variant": "A16C C20U", "self-cleavage": 0.93},
      {"variant": "A16C C20G", "self-cleavage": 0.12},
      {"variant": "A16C C20A", "self-cleavage": 0.83},
      {"variant": "C15U U18G", "self-cleavage": 0.39},
      {"variant": "A16C C14G", "self-cleavage": 0.29},
      {"variant": "A16C C14U", "self-cleavage": 0.27},
      {"variant": "A16C C14A", "self-cleavage": 0.08},
      {"variant": "A16C G13C", "self-cleavage": 0.04},
      {"variant": "A16C G13U", "self-cleavage": 0.04},
      {"variant": "A16C G13A", "self-cleavage": 0.08},
      {"variant": "A16G G53U", "self-cleavage": 0.71},
      {"variant": "A16G G53A", "self-cleavage": 0.91},
      {"variant": "A16G G53C", "self-cleavage": 0.16},
      {"variant": "A16G A38C", "self-cleavage": 0.98},
      {"variant": "A16G A38U", "self-cleavage": 1.05},
      {"variant": "A16G A38G", "self-cleavage": 0.97},
      {"variant": "A16U A28C", "self-cleavage": 0.91},
      {"variant": "A16U A28U", "self-cleavage": 0.87},
      {"variant": "A16U A28G", "self-cleavage": 0.24},
      {"variant": "A16C C52A", "self-cleavage": 0.9},
      {"variant": "A16C C52U", "self-cleavage": 0.98},
      {"variant": "A16C C52G", "self-cleavage": 0.96},
      {"variant": "A16C A36C", "self-cleavage": 0.33},
      {"variant": "A16C A36G", "self-cleavage": 1.01},
      {"variant": "A16C A36U", "self-cleavage": 0.99},
      {"variant": "A16C G45A", "self-cleavage": 0.17},
      {"variant": "A16C G45U", "self-cleavage": 0.09},
      {"variant": "A16C G45C", "self-cleavage": 0.05},
      {"variant": "A16G A7U", "self-cleavage": 0.13},
      {"variant": "A16G A7C", "self-cleavage": 0.08},
      {"variant": "A16G A7G", "self-cleavage": 0.61},
      {"variant": "A16C G54A", "self-cleavage": 0.86},
      {"variant": "A16C G54C", "self-cleavage": 0.82},
      {"variant": "A16C G54U", "self-cleavage": 0.88},
      {"variant": "A16G G47A", "self-cleavage": 0.6},
      {"variant": "A16G G47C", "self-cleavage": 0.2},
      {"variant": "A16G G47U", "self-cleavage": 0.49},
      {"variant": "A16G C9G", "self-cleavage": 0.92},
      {"variant": "A16G C9U", "self-cleavage": 0.84},
      {"variant": "A16G C9A", "self-cleavage": 0.59},
      {"variant": "A16C G23A", "self-cleavage": 0.14},
      {"variant": "A16C G23U", "self-cleavage": 0.06},
      {"variant": "A16C G23C", "self-cleavage": 0.04},
      {"variant": "A16U A8U", "self-cleavage": 0.35},
      {"variant": "A16U A8C", "self-cleavage": 0.06},
      {"variant": "A16U A8G", "self-cleavage": 0.62},
      {"variant": "A16U A38U", "self-cleavage": 1.05},
      {"variant": "A16U A38C", "self-cleavage": 1},
      {"variant": "A16U A38G", "self-cleavage": 0.94}
    ]}
  ]
}
